From PubChem BioAssay
A selection: hits, their analogues and other compounds. The true share with any hit is near 1.8%.
PABP1 MLLE inh – inhibitors of microRNA-mediated deadenylation, human PABP1 MLLE binding | P11940 | GST-MLLE / FITC-PAM2 fluorescence polarization | inhibition, % at 20 µM | actives 0.36% (n = 360,000); in the data active means inhibition above about 35%, passing the limit was not always enough;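 further: plate controls were DMSO wells with GST-MLLE for no effect and wells lacking GST-MLLE protein for full effect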
eIF4E 4G PPI – blocks eIF4E binding to eIF4G; P63073+Q04637; TR-FRET eIF4E-eIF4GI(517-606) binding, 2 h; inhibition, % at 21.7 µM; actives 0.37% (n = 220,000);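 active means inhibition above about 30%, limit read from the data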;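 further: 0% = full FRET control wells and 100% = background wells lacking eIF4GI fragment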
PABP FP inh – blocks human PABP binding to poly(A) RNA; P11940; fluorescence polarization; calls only at 35 µM; actives 1% (n = 290,000); AID 2014;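 further: calls also rest on retests at 20 µM and on dose response follow-up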
SUMO HTRF inh – inhibitors of human SUMOylation (UBC9) | P63279 | HTRF SUMOylation assay, SAE1/SAE2 + UBC9, in vitro | inhibition, % at 35 µM | actives 0.36% (n = 290,000) | AID 2006; in the data active means inhibition above about 50%, passing the limit was not always enough; inconclusive means no clear call, values can overlap the other calls
Target sequence (P63279 whole entry, looked up): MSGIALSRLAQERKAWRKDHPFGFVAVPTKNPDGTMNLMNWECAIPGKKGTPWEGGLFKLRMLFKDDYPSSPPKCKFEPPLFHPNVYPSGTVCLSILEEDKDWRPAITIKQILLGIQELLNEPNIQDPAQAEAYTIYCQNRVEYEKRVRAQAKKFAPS
eIF4H inh – inhibitors of RNA binding by human eIF4H. Q15056. eIF4H fluorescence polarization binding assay. inhibition, % at 35 µM. actives 0.94% (n = 290,000);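 further: calls also rest on retests at 20 µM and on dose response follow-up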
HCV core dimer – blocks dimerization of HCV core protein. actives 0.33% (n = 300,000). inhibition, % at 5 µM. AID 1899. TR-FRET GST/Flag-core106 dimerization, 1536-well;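 active means inhibition above the mean of all tested compounds plus 3 SD, set per screening campaign, cut at about 45% in these data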
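test system = GST/Flag-tagged HCV core106 proteins | probe or stimulus = Eu donor and XL665 acceptor anti-tag antibodies | times = compound-protein-antibody incubation 4 h at 22.5 °C | signal = TR-FRET, excitation 340 nm, emission 617 and 671 nm | measure = percent inhibition of core106 dimerization signal | controls = wells lacking GST-core106 and wells with excess unlabelled core106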
* = called active by the depositor; i = inactive; ? = inconclusive; · = no result shown; + = active, no number; ! = not active in a repeat; [ ] = another dose, or the depositor's remark. Unless noted, how the calls were made is not given here.

SMILES	PABP1 MLLE inh	eIF4E 4G PPI	PABP FP inh	SUMO HTRF inh	eIF4H inh	HCV core dimer
CCOc1cccc2sc(N3CCN(C(=O)c4ccc5ncsc5c4)CC3)nc12	-8	·	·	·	·	2
Cc1ccc(N/C=C2/Sc3ccccc3NC2=O)cc1	-36	3	+	4	?	-30
C=CCn1c(SCC(=O)NC2(C)CCS(=O)(=O)C2)nc2ccccc21 (stereo not drawn)	-2	·	·	·	·	·
CCOc1ccc(S(=O)(=O)N(CC)CC(=O)NCc2cccnc2)cc1	-3	·	i	-6	1	-14
Cc1ccc2oc(-c3cccc(NC(=O)c4ccc(Br)o4)c3)nc2c1	-4	-2	i	15	-4	6
CN(C)S(=O)(=O)c1cccc(COC(=O)Cc2c(F)cccc2Cl)c1	-4	·	i	-7	-19	-14
CC1CCCN(C(=O)COC(=O)CNC(=O)c2ccc(Br)cc2)C1 (stereo not drawn)	2	·	·	·	·	3
Cc1nc2ccccc2c(=O)n1NC(=O)CCC(=O)O	-9	-1	i	11	-5	-2
COc1cc(CC(=O)OCC(=O)NCCc2ccc(S(N)(=O)=O)cc2)cc(OC)c1OC	-1	·	·	·	·	·
O=c1c2c3c(sc2n2c(=S)[nH]nc2n1-c1ccccc1)CCC3	-66	38*	i	17	-5	2
Fc1ccc(SCCc2ccncc2)cc1	43*!	-1	i	-15	-3	-1
CN(Cc1ccc(Cl)cc1)C(=O)CNC(=O)C12CC3CC(CC(C3)C1)C2	7	·	·	·	·	·
Cc1ccc(Cn2cnc3c(cnn3-c3ccc(F)cc3)c2=O)cc1	8	4	i	5	3	5
Cc1cccc(C(=O)N(C(=O)c2cccc(C)c2)N(C)C)c1	-10	·	·	·	·	·
Cc1cc(C)cc(-n2cccc2/C=C2/C(=N)N3C(=NC2=O)SN=C3S(C)(=O)=O)c1	-36	13	+	37	29*	28
Cc1c(CCC(=O)O)c(=O)oc2c(C)c3occ(-c4ccc(Br)cc4)c3cc12	-14	·	+	13	72*	·
CC(C)Sc1nc2sc3c(c2c2nnc(SCC(=O)NCc4ccco4)n12)CCCC3	-60	-28	i	-1	2	45
O=C(O)C(O)C(O)c1nc2ccccc2[nH]1 (stereo not drawn)	6	-4	i	14	-1	-6
O=C(Cn1cc(S(=O)(=O)Cc2cccc([N+](=O)[O-])c2)c2ccccc21)N1CCOCC1	-3	·	i	-5	-4	1
CC(C)N1CCC2(CC1)C(C#N)=C(N)NC(S)=C2C#N	·	-6	i	52*	42	-12
Cc1ccc2c(c1)-c1c(ssc1=S)C(C)(C)N2C(=O)CSc1nncn1C	25	5	+	10	2.4*	4
Nn1c(Nc2ccccc2)nc2sc3c(c2c1=O)CCC3	23	4	i	-10	6	·
COc1cc(/C=C2\SC(=S)N(c3cccnc3)C2=O)ccc1O	-36	-6	i	15	71*	9
Oc1cccc(C=Nc2cccc3ccccc23)c1O	35	·	+	66	65*	10
CC(C)[C@H](NC(=O)OCc1ccccc1)C(=O)OCC(=O)NCc1ccco1	-8	·	·	·	·	·
SMILES	PABP1 MLLE inh	eIF4E 4G PPI	PABP FP inh	SUMO HTRF inh	eIF4H inh	HCV core dimer
CCCC(=O)Nc1ccc2oc(-c3cncc(Br)c3)nc2c1	18	-2	i	52*	4	1
CC(=O)N1CCSc2ccc(S(=O)(=O)Nc3ccc(C)cc3)cc21	0	·	i	14	-7	-20
Oc1c(Br)cc(Br)cc1C=Nc1cccnc1	39*	·	i	34	32	-19
COc1cc(NC(=O)CCc2c(C)[nH]c(=O)c(C#N)c2C)cc(OC)c1	0	·	i	1	-1	9
Cc1ccc(CN2C(=O)N/C(=C/c3ccc(-c4ccc(C(=O)O)cc4)o3)C2=O)cc1	-15	10	+	31	69*	9
CCOC(=O)C1=C(C)NC(C)=C(C(=O)OCC)C1c1ccc(O)cc1	-4	-1	+	5	7.4*	-5
Cn1cnnc1SCC(=O)Nc1sc2c(c1C(N)=O)CCC2	3	19	+	36	76*	7
Cn1c(CC(=O)Nc2ccc(F)cc2)nnc1SCC(=O)Nc1nncs1	-2	·	i	-12	1	-7
CNc1sc(C(=O)c2ccccc2F)c(N)c1-c1nc2ccccc2s1	41*	-4	i	-4	13	-10
COc1ccc(NC(=S)NC(NC(=O)c2cccc3ccccc23)C(Cl)(Cl)Cl)c([N+](=O)[O-])c1 (stereo not drawn)	32	-35	i	-25	-8	17
O=C(O)c1cccc(-c2ccc(/C=C3/SC(=Nc4ccccc4)N(Cc4cccnc4)C3=O)o2)c1	-10	·	+	19	64*	·
CN(C)c1ccc(/C=C/C(=O)c2cc(Cl)ccc2O)cc1	-96	2	?	17	?	7
CCc1noc(C)c1C(=O)Nc1ccc(F)c(F)c1	-12	·	·	·	·	-2
CCC[N+](CC#CCO)(CC#Cc1ccccc1)CCC	-1	91*	i	8	-3	2
O=C(CCCc1nc2ccccc2s1)NCc1ccc(F)cc1	5	0	i	-7	-3	2
CCc1ccc(S(=O)(=O)Nc2cc(SCC(=O)O)c(O)c3ccccc23)cc1	37	5	i	101*	7	-3
COCCSc1ccccc1C(=O)Nc1cc(C)on1	12	52*	i	-13	-1	-1
O=C(COc1coc(CN2CCc3ccccc3C2)cc1=O)N1CCOCC1	4	·	·	·	·	-1
CCOC(=O)/C(C#N)=C1/C=Nc2ccccc2N1	0	-9	i	-19	0	-4
CCOC(=O)c1ccc(NC(=S)NCCc2ccc(OC)c(OC)c2)cc1	5	9	i	2	-2	-7
COc1cccc(-c2ccc(=O)n(CC(=O)Nc3ccc(S(=O)(=O)NCC(C)C)cc3)n2)c1	·	3	i	18	1	16
CC(C)(C)c1[nH]nc2c1C(c1ccc(OC(=O)c3ccco3)cc1)C(C#N)=C(N)O2 (stereo not drawn)	-3	43*	i	25	4	7
CC(=O)Nc1ccc(C(=O)/C=C/c2ccco2)cc1	10	7	+	31	?	4
Cc1ccc(SCc2cc(=O)[nH]c(/N=C(\N)Nc3ccc(C)c(C)c3)n2)cc1	-7	49*[fluorescence artefact?]	i	-7	-6	0
O=C(N/N=C/c1ccc([N+](=O)[O-])o1)C(=O)Nc1ccc(C(=O)O)cc1	5	1	+	12	83*	-6
